Source: ChEMBL document CHEMBL2412985, “Peroxisome proliferator-activated receptor delta antagonists inhibit hepatitis C virus RNA replication” (Bioorg Med Chem Lett, 2013)
Active and inactive are the calls of the source. The calls are words filed in the database; no cut-off is given here.

What was measured:
[1] = target: T1, Peroxisome proliferator-activated receptor alpha (Homo sapiens) (UniProt Q07869); experiment: Antagonist activity at human PPARalpha assessed as effect on TIPP-703-induced activity at 10 uM
T1 sequence (whole entry): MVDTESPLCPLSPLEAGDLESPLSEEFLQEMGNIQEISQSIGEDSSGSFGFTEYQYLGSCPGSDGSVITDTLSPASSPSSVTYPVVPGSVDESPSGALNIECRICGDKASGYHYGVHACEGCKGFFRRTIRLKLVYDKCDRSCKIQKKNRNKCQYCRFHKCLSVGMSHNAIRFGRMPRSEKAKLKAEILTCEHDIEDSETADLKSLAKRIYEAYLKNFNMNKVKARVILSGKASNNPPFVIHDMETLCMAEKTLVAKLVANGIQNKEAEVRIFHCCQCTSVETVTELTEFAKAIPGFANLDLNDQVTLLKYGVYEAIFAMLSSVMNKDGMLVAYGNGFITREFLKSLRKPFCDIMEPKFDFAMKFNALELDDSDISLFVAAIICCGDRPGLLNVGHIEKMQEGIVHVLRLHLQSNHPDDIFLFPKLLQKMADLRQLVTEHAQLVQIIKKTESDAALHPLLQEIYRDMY
Summary of the method: (§1)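 Antagonism was measured against stimulation by the hPPAR-pan agonist, with test compound co-applied and the result expressed as % inhibition.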

[2] = target: T2, Peroxisome proliferator-activated receptor delta (Homo sapiens, UniProt Q03181); experiment: Antagonist activity at human PPARdelta assessed as effect on TIPP-703-induced activity; summary of the method: as §1
T2 sequence (Q03181 whole entry): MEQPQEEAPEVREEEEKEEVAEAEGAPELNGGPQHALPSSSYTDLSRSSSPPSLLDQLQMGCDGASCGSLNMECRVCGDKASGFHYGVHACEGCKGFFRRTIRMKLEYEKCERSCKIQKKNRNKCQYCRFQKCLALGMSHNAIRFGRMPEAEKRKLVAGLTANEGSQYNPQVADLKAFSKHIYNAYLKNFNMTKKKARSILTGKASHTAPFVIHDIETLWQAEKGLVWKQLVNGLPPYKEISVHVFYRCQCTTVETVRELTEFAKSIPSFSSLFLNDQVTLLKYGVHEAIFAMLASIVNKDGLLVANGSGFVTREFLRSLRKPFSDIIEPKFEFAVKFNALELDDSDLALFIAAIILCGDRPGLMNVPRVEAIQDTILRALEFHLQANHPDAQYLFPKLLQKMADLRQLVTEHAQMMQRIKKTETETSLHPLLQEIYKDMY

[3] = Selectivity index, ratio of CC50 for […] OR6 cells to ED50 for HCV
Summary of the method: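 SI was calculated as CC₅₀ (WST-1 viability of OR6 cells, 72 h) divided by EC₅₀ (HCV replicon Renilla luciferase inhibition, 72 h).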

[4] = Cytotoxicity against […] OR6 cells after 72 hrs by WST1 assay; format: cell-based
Summary of the method: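 OR6 cells were seeded at 1 × 10³ per well in triplicate and treated at three or four concentrations for 72 h. Viability was read by WST-1 proliferation assay, and CC₅₀ was determined.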

Hepatitis C virus = experiment: Antiviral activity against HCV infected in […] OR6 cells assessed as inhibition of viral RNA replication after 72 hrs by luciferase reporter gene assay; format: functional, Hepacivirus hominis; conditions: for EC50: OR6, 72 h, read-out: ED50 (the source's name)
Summary of the method: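 OR6 cells carry genome-length HCV RNA with a Renilla luciferase reporter. Cells were plated at 2 × 10⁴ per well, at least in triplicate, and cultured 24 h. They were then exposed to compound for 72 h, lysed in Renilla lysis reagent, and luciferase activity was read. The top test concentration was set from prior WST-1 viability at about 80% relative activity.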

[5] = target: T3, Peroxisome proliferator-activated receptor delta (Homo sapiens) (UniProt Q03181); experiment: Antagonist activity at human PPARdelta assessed as effect on TIPP-703-induced activity at 10 uM
T3 sequence (whole entry): T2 sequence (Q03181 whole entry)
Summary of the method: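 Antagonism measured as % inhibition of hPPARδ activity stimulated by a co-added hPPAR pan-agonist held at a fixed level of […].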

Homo sapiens = species: Homo sapiens; experiment: Selectivity ratio of human PPARdelta to human PPARalpha

Structure (SMILES) | inhibition [1] [%] | IC50 ([2]; read-out: IC50) [nM] | Selectivity Index [3] | CC50 at 72 h [4] [nM] | EC50 (Hepatitis C virus) [nM] | IC50 [2] | ED50 (Hepatitis C virus; Hepacivirus hominis) | also measured
CCOc1ccc(-c2ccc(C(=O)O)cc2C)cc1CNC(=O)c1ccc(C(F)(F)F)cc1F | 49.5 | 28 | 10 | 3900 | 390 | – | – | –
CCCCOc1ccc(-c2ccc(C(=O)O)o2)cc1CNC(=O)c1ccc(C(F)(F)F)cc1 | – | – | – | – | – | Not Active | inactive | –
CCCCOc1ccc(-c2cc(C(=O)O)ccc2C)cc1CNC(=O)c1ccc(C(F)(F)F)cc1 | – | – | – | – | – | Not Active | inactive | –
CCCCOc1ccc(-c2ccc(C(=O)O)cc2Cl)cc1CNC(=O)c1ccc(C(F)(F)F)cc1 | 30.7 | 13 | 1.8 | 3200 | 1800 | – | – | –
NC(=O)c1ncn([C@@H]2O[C@H](CO)[C@@H](O)[C@H]2O)n1 [RIBAVIRIN] | – | – | 18 | 100000 | 5600 | – | – | inhibition [5]: inactive
CCCCOc1ccc(-c2ccc(C)c(C(=O)O)c2)cc1CNC(=O)c1ccc(C(F)(F)F)cc1 | – | – | – | – | – | Not Active | inactive | –
CCCCOc1ccc(-c2ccc(C(=O)O)cc2C)cc1CNC(=O)c1ccc(C(F)(F)F)cc1 | 12.6 | 19 | 11 | 2500 | 220 | – | – | Selectivity ratio (Homo sapiens): 1000; inhibition (Hepatitis C virus; Hepacivirus hominis): Dose-dependent effect
CCCCOc1ccc(-c2ccc(C(=O)O)cn2)cc1CNC(=O)c1ccc(C(F)(F)F)cc1 | – | – | – | – | – | Not Active | inactive | –
O=C(Nc1ccncc1)c1cc([N+](=O)[O-])ccc1Cl | 31.8 | > 10000 | 0.55 | 2700 | 4900 | – | – | –
CCCOc1ccc(-c2ccc(C(=O)O)cc2C)cc1CNC(=O)c1ccc(C(F)(F)F)cc1F | 49.5 | 29 | 11 | 2200 | 220 | – | – | –
CCCCOc1ccc(-c2ccc(C(=O)O)cc2F)cc1CNC(=O)c1ccc(C(F)(F)F)cc1 | 25.4 | 100 | 2.1 | 8100 | 3900 | – | – | –
CCCCOc1ccc(-c2ccc(C(=O)O)nc2)cc1CNC(=O)c1ccc(C(F)(F)F)cc1 | – | – | – | – | – | Not Active | inactive | –
COC(=O)c1sccc1S(=O)(=O)Nc1ccc(Nc2ccccc2)cc1OC | – | – | – | – | – | – | – | Activity (Hepatitis C virus; Hepacivirus hominis): inactive
CCCCCOc1ccc(-c2ccc(C(=O)O)cc2C)cc1CNC(=O)c1ccc(C(F)(F)F)cc1F | 23.3 | 92 | 5 | 2700 | 530 | – | – | –
